One experiment concerns B16. In words: Inhibitory concentration for cytotoxic activity against B16 cell line. In kind it is functional, cell-based. The settings on record: Mus musculus. Put shortly:
(§1)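 […] cytotoxicity measured by MTT assay on B16, Vero, U87 and SiHa cells, run alongside HUVEC for selectivity comparison.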

The nature of experiment [1]: Inhibitory concentration for cytotoxic activity against U87 cell line. The experiment is classed as functional, cell-based, U-87MG ATCC. The settings on record: Homo sapiens, U-87 MG. In a few lines: as §1
For a further experiment, the system named is SiHa. As to the kind of experiment: Inhibitory concentration for cytotoxic activity against SiHa cell line. The experiment is classed as functional, cell-based. The settings on record: Homo sapiens. In a few lines:
as §1

The test system of the next experiment is Vero. In words: Inhibitory concentration for cytotoxic activity against Vero cell line. To be noted: Chlorocebus sabaeus. The experiment is classed as functional, cell-based. Put shortly: as §1
The test system of experiment [2] is HUVEC. As to the kind of experiment: Inhibitory concentration against human umbilical vein endothelial cells(HUVEC) growth. In kind it is functional, cell-based. Put shortly:
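Human umbilical vein endothelial cell (HUVEC) proliferation assay; IC50 derived by nonlinear regression.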

Experiment [3] has as its system HUVEC. As to the kind of experiment: Percentage tube formation inhibition against human umbilical vein endothelial cells(HUVEC) at a concentration of 5 ug/mL. In kind it is functional. Put shortly: (§2)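 HUVEC tube formation with test agent at 10, 5 or 2.5 µg/mL; total tube length per field quantified by image analysis and expressed as a percentage of the untreated control.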

The subject of experiment [4] is HUVEC. In words: Percentage tube formation inhibition against human umbilical vein endothelial cells(HUVEC) at a concentration of 10 ug/mL. In kind it is functional. Put shortly: as §2
Experiment [5] concerns HUVEC. In words: Percentage tube formation inhibition against human umbilical vein endothelial cells(HUVEC) at a concentration of 2.5 ug/mL. In kind it is functional. In a few lines:
as §2

SMILES strings stand for the structures. Converted amounts (≈) assume the structure as drawn.

By IC50 is commonly meant the midpoint of a concentration-inhibition curve. The term inhibition denotes the share of the control response that was lost under treatment. Read a low inhibition as little suppression. Turning to `COc1cc(/C=C/C(=O)c2cccc(NC(=O)c3ccccc3)c2)ccc1O`, the IC50 in the experiment with B16 came to 0.82 µg/mL (≈ 2.2 µM); in experiment [1] it was 8.82 µg/mL (≈ 23.6 µM); with SiHa it was 4.57 µg/mL (≈ 12.2 µM); with Vero it was 3.47 µg/mL (≈ 9.29 µM); in the experiment with HUVEC [2] it was 0.37 µg/mL (≈ 0.991 µM). In the experiment on HUVEC [3], this compound had an inhibition at 5 µg/mL of 48%. In the experiment on HUVEC [4], this compound showed an inhibition at 10 µg/mL of 69%.
With `COc1cc(/C=C/C(=O)c2cccc(NC(=O)c3cccs3)c2)ccc1O`, the IC50 was 6.93 µg/mL (≈ 18.3 µM) with B16; 14.7 µg/mL (≈ 38.7 µM) in experiment [1]; 6.57 µg/mL (≈ 17.3 µM) in the experiment with SiHa; 3.98 µg/mL (≈ 10.5 µM) in the experiment on Vero; 0.38 µg/mL (≈ 1 µM) with HUVEC [2]. In the experiment on HUVEC [3], testing at 5 µg/mL gave an inhibition of 80%. Further, the inhibition at 10 µg/mL in the experiment on HUVEC [4] was 90%. The inhibition at 2.5 µg/mL in the experiment with HUVEC [5] stood at 71%.
As to `COc1cc(/C=C/C(=O)c2cccc(NC(=O)c3ccc(Cl)cc3)c2)ccc1O`, the IC50 is 0.59 µg/mL (≈ 1.45 µM) in the experiment on B16; above 50 µg/mL in experiment [1]; 2.3 µg/mL (≈ 5.64 µM) in the experiment with SiHa; 3.82 µg/mL (≈ 9.37 µM) in the experiment with Vero; 0.76 µg/mL (≈ 1.86 µM) in the experiment with HUVEC [2]. 5 µg/mL produced 42% inhibition with HUVEC [3]. Further, the inhibition at 10 µg/mL in the experiment with HUVEC [4] was found to be 66%.
For the compound `COC(=O)C(=O)Nc1cccc(C(=O)/C=C/c2ccc(O)c(OC)c2)c1`, the IC50 in the experiment with B16 is 4.41 µg/mL (≈ 12.4 µM); in experiment [1], 12.2 µg/mL (≈ 34.4 µM); in the experiment on SiHa, 7.71 µg/mL (≈ 21.7 µM); in the experiment on Vero, 3.55 µg/mL (≈ 9.99 µM); in the experiment with HUVEC [2] it was 1.5 µg/mL (≈ 4.22 µM). Moreover, in the experiment with HUVEC [3], the inhibition at 5 µg/mL is 20%. The same compound displayed an inhibition at 10 µg/mL in the experiment with HUVEC [4] of 43%.
Turning to `CCCC(=O)Nc1cccc(C(=O)/C=C/c2ccc(O)c(OC)c2)c1`, the IC50 turned out to be 1.43 µg/mL (≈ 4.21 µM) in the experiment on B16; 5.56 µg/mL (≈ 16.4 µM) in experiment [1]; 3.94 µg/mL (≈ 11.6 µM) in the experiment on SiHa; 2.04 µg/mL (≈ 6.01 µM) in the experiment with Vero; 1.27 µg/mL (≈ 3.74 µM) with HUVEC [2]. In addition, the inhibition at 5 µg/mL with HUVEC [3] was 57%. This compound came in with an inhibition at 10 µg/mL in the experiment with HUVEC [4] of 87%. The compound further came in with an inhibition at 2.5 µg/mL in the experiment with HUVEC [5] of 40%.
`COc1cc(/C=C/C(=O)c2cccc(NC(=O)C(C)C)c2)ccc1O`: the 50% inhibitory concentration (IC50) stood at 1.09 µg/mL (≈ 3.21 µM) with B16; 8.31 µg/mL (≈ 24.5 µM) in experiment [1]; 5.96 µg/mL (≈ 17.6 µM) in the experiment with SiHa; 3.47 µg/mL (≈ 10.2 µM) in the experiment with Vero; 1.44 µg/mL (≈ 4.24 µM) in the experiment on HUVEC [2]. Also, in the experiment with HUVEC [3], the inhibition at 5 µg/mL stood at 51%. This compound also showed an inhibition at 10 µg/mL in the experiment on HUVEC [4] of 56%. The compound further came in with an inhibition at 2.5 µg/mL in the experiment with HUVEC [5] of 11%.
In the case of `COc1cc(/C=C/C(=O)c2cccc(NC(=O)c3c(Cl)cccc3Cl)c2)ccc1O`, the IC50 with B16 amounted to 1.58 µg/mL (≈ 3.57 µM); in experiment [1] it was 17.8 µg/mL (≈ 40.3 µM); in the experiment on SiHa, 3.56 µg/mL (≈ 8.05 µM); in the experiment on Vero, 2.48 µg/mL (≈ 5.61 µM); in the experiment with HUVEC [2], 0.46 µg/mL (≈ 1.04 µM). The same compound displayed an inhibition at 5 µg/mL in the experiment with HUVEC [3] of 88%. Moreover, in the experiment with HUVEC [4], the inhibition at 10 µg/mL was determined as 99%. Besides, in the experiment with HUVEC [5], the inhibition at 2.5 µg/mL came to 53%.
Regarding `COc1cc(/C=C/C(=O)c2cccc(N)c2)ccc1O`, the IC50 in the experiment with B16 is 11.5 µg/mL (≈ 42.6 µM); in experiment [1], 7.71 µg/mL (≈ 28.6 µM); in the experiment with SiHa, 12.3 µg/mL (≈ 45.8 µM); with Vero, 6.02 µg/mL (≈ 22.4 µM); in the experiment with HUVEC [2] it was 2.87 µg/mL (≈ 10.7 µM). The compound also yielded an inhibition at 5 µg/mL in the experiment with HUVEC [3] of 50%. The inhibition at 10 µg/mL in the experiment with HUVEC [4] amounted to 90%. Moreover, in the experiment with HUVEC [5], at 2.5 µg/mL the inhibition was 20%.
In the case of `COc1cc(/C=C/C(=O)c2cccc(NC(=O)c3ccco3)c2)ccc1O`, the IC50 amounted to 5.46 µg/mL (≈ 15 µM) in the experiment with B16; 6.65 µg/mL (≈ 18.3 µM) in experiment [1]; 0.76 µg/mL (≈ 2.09 µM) in the experiment with SiHa; 3.11 µg/mL (≈ 8.56 µM) with Vero; 0.38 µg/mL (≈ 1.05 µM) in the experiment on HUVEC [2]. Further, in the experiment on HUVEC [3], the inhibition at 5 µg/mL is 82%. The compound further yielded an inhibition at 10 µg/mL in the experiment on HUVEC [4] of 100%. For the same compound, in the experiment with HUVEC [5], testing at 2.5 µg/mL gave an inhibition of 61%.
As to `COc1cc(/C=C/C(=O)c2cccc(NC(=O)c3ccc(Cl)cc3Cl)c2)ccc1O`, the IC50 with B16 was 12.8 µg/mL (≈ 29 µM); in experiment [1] it was above 50 µg/mL; in the experiment on SiHa it was 34.4 µg/mL (≈ 77.8 µM); with Vero it was 27.2 µg/mL (≈ 61.5 µM); in the experiment on HUVEC [2] it was 0.4 µg/mL (≈ 0.904 µM). In the experiment on HUVEC [3], testing at 5 µg/mL gave an inhibition of 51%. Testing at 10 µg/mL in the experiment on HUVEC [4] gave an inhibition of 70%. Testing at 2.5 µg/mL in the experiment on HUVEC [5] gave an inhibition of 29%.
Regarding `COc1cc(/C=C/C(=O)c2cccc(NC(=O)c3ccc(Cl)c(Cl)c3)c2)ccc1O`, the IC50 was 3.88 µg/mL (≈ 8.77 µM) with B16; 29.5 µg/mL (≈ 66.6 µM) in experiment [1]; 25.3 µg/mL (≈ 57.2 µM) in the experiment on SiHa; above 50 µg/mL in the experiment on Vero; 2.97 µg/mL (≈ 6.71 µM) with HUVEC [2]. Besides, in the experiment on HUVEC [3], the inhibition at 5 µg/mL is 5%. Besides, in the experiment with HUVEC [4], the inhibition at 10 µg/mL amounted to 45%.
On to `COc1cc(/C=C/C(=O)c2cccc(NC(=O)c3cc(Cl)cc(Cl)c3)c2)ccc1O`, for which the IC50 in the experiment with B16 was 4.83 µg/mL (≈ 10.9 µM); in experiment [1], above 50 µg/mL; in the experiment on SiHa, 17.7 µg/mL (≈ 40 µM); in the experiment with Vero, above 50 µg/mL; with HUVEC [2], 0.75 µg/mL (≈ 1.7 µM). Moreover, in the experiment on HUVEC [3], testing at 5 µg/mL gave an inhibition of 51%. The compound further showed an inhibition at 10 µg/mL with HUVEC [4] of 58%. The same compound gave an inhibition at 2.5 µg/mL in the experiment with HUVEC [5] of 15%.
Consider `COc1cc(/C=C/C(=O)c2cccc(NC(C)=O)c2)ccc1O`, for which the IC50 is 3.62 µg/mL (≈ 11.6 µM) with B16; above 50 µg/mL in experiment [1]; 15.8 µg/mL (≈ 50.6 µM) with SiHa; 14.5 µg/mL (≈ 46.5 µM) with Vero; 7.06 µg/mL (≈ 22.7 µM) in the experiment with HUVEC [2]. Testing at 5 µg/mL with HUVEC [3] gave an inhibition of 15%. Moreover, the inhibition at 10 µg/mL in the experiment with HUVEC [4] worked out at 32%.
For `CCOC(=O)C(=O)Nc1cccc(C(=O)/C=C/c2ccc(O)c(OC)c2)c1`, the IC50 with B16 was 7.03 µg/mL (≈ 19 µM); in experiment [1], above 50 µg/mL; with SiHa it was above 50 µg/mL; in the experiment on Vero, above 50 µg/mL; with HUVEC [2], 13.3 µg/mL (≈ 36 µM). Further, in the experiment with HUVEC [3], 5 µg/mL produced 45% inhibition. In the experiment with HUVEC [4], this compound yielded an inhibition at 10 µg/mL of 66%.
`COc1cc(/C=C/C(=O)CC(=O)/C=C/c2ccc(O)c(OC)c2)ccc1O` [CURCUMIN] displayed an IC50 in the experiment with HUVEC [2] of 10.8 µg/mL (≈ 29.4 µM).
